Reference: ChEMBL document CHEMBL1125797, “Synthesis, characterization and myocardial uptake of cationic bis(arene)technetium(I) complexes” (J Med Chem, 1991)

Experiments:
Rattus norvegicus [1] = test: Biodistribution of compound in rat lungs at 5 min after intravenous administration; assay type: ADME, organism-based, Lung; conditions: in vivo
Summary of the method: (§1)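 Rats received the 99mTc complex in normal saline (~12.5 μCi/mL) by lateral tail vein injection at ~25 μCi/kg and were killed by cervical dislocation at the stated time. Tissues were washed with saline, blotted, weighed and γ-counted to give percent injected dose/g. Time-course values are averages of male and female rats.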

Rattus norvegicus [2] = test: Biodistribution of compound in rat gonads at 1440 min after intravenous administration; assay type: ADME, organism-based, Gonad; conditions: in vivo, 24 h
Summary of the method: (§2)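 Time course in Sprague-Dawley rats after lateral tail-vein injection of the 99mTc complex in normal saline (~12.5 μCi/mL) at ~25 μCi/kg. Tissues were sampled at the stated times, washed with saline, blotted, weighed and γ-counted to give percent injected dose per g. Values are averages of male and female rats.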

Rattus norvegicus [3] = test: Biodistribution of compound in rat kidney at 180 min after intravenous administration; assay type: ADME, organism-based; conditions: in vivo, 3 h; summary of the method: as §2
Rattus norvegicus [4] = test: Biodistribution of compound in rat liver at 1440 min after intravenous administration; assay type: ADME, organism-based; conditions: in vivo, 24 h; summary of the method: as §2
Rattus norvegicus [5] = test: Biodistribution of compound in rat heart at 5 min after intravenous administration; assay type: ADME, organism-based; conditions: in vivo; summary of the method: as §2
Rattus norvegicus [6] = test: Biodistribution of compound in rat bone at 180 min after intravenous administration; assay type: ADME, organism-based, Bone element; conditions: in vivo, 3 h; summary of the method: as §2
Rattus norvegicus [7] = test: Biodistribution of compound in rat heart at 180 min after intravenous administration; assay type: ADME, organism-based; conditions: in vivo, 3 h; summary of the method: as §2
Rattus norvegicus [8] = test: Biodistribution of compound in rat kidney at 45 min after intravenous administration; assay type: ADME, organism-based; conditions: in vivo, 0.75 h; summary of the method: as §2
Rattus norvegicus [9] = test: Biodistribution of compound in rat eye at 180 min after intravenous administration; assay type: ADME, organism-based; conditions: in vivo, 3 h; summary of the method: as §2
Rattus norvegicus [10] = test: Biodistribution of compound in rat lungs at 1440 min after intravenous administration; assay type: ADME, organism-based, Lung; conditions: in vivo, 24 h; summary of the method: as §1
Rattus norvegicus [11] = test: Biodistribution of compound in rat bone at 5 min after intravenous administration; assay type: ADME, organism-based, Bone element; conditions: in vivo; summary of the method: as §2
Rattus norvegicus [12] = test: Biodistribution of compound in rat bone marrow at 45 min after intravenous administration; assay type: ADME, organism-based; conditions: in vivo, 0.75 h; summary of the method: as §2
Rattus norvegicus [13] = test: Biodistribution of compound in rat gonads at 45 min after intravenous administration; assay type: ADME, organism-based, Gonad; conditions: in vivo, 0.75 h; summary of the method: as §2
Rattus norvegicus [14] = test: Biodistribution of compound in rat blood after 5 min of administration.; assay type: ADME, organism-based; conditions: in vivo
Summary of the method: (§3)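 Female Sprague-Dawley rats (150–200 g) received the complex in normal saline (~12.5 μCi/mL) through a lateral tail vein at ~25 μCi/kg. Rats were killed by cervical dislocation 5 min after injection. Tissues were washed with saline, blotted, weighed and γ-counted to give percent injected dose/g tissue.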

Rattus norvegicus [15] = test: Biodistribution of compound in rat urine at 1440 min after intravenous administration; assay type: ADME, organism-based; conditions: in vivo, 24 h; summary of the method: as §1
Rattus norvegicus [16] = test: Biodistribution of compound in rat liver at 5 min after intravenous administration; assay type: ADME, organism-based; conditions: in vivo; summary of the method: as §1
Rattus norvegicus [17] = test: Biodistribution of compound in rat heart at 45 min after intravenous administration; assay type: ADME, organism-based; conditions: in vivo, 0.75 h; summary of the method: as §2
Rattus norvegicus [18] = test: Biodistribution of compound in rat bone marrow at 90 min after intravenous administration; assay type: ADME, organism-based; conditions: in vivo, 1.5 h; summary of the method: as §2
Rattus norvegicus [19] = test: Biodistribution of compound in rat muscle at 45 min after intravenous administration; assay type: ADME, organism-based, Muscle tissue; conditions: in vivo, 0.75 h; summary of the method: as §1
[20] = Biodistribution of compound in rat muscle after 5 min of administration.; assay type: ADME, organism-based, Muscle tissue; conditions: in vivo; summary of the method: as §3
Rattus norvegicus [21] = test: Biodistribution of compound in rat muscle at 5 min after intravenous administration; assay type: ADME, organism-based, Muscle tissue; conditions: in vivo; summary of the method: as §1
Rattus norvegicus [22] = test: Biodistribution of compound in rat heart at 360 min after intravenous administration; assay type: ADME, organism-based; conditions: in vivo, 6 h; summary of the method: as §2
Rattus norvegicus [23] = test: Biodistribution of compound in rat blood at 5 min after intravenous administration; assay type: ADME, organism-based; conditions: in vivo; summary of the method: as §2
Rattus norvegicus [24] = test: Biodistribution of compound in rat urine at 360 min after intravenous administration; assay type: ADME, organism-based; conditions: in vivo, 6 h; summary of the method: as §1
Rattus norvegicus [25] = test: Biodistribution of compound in rat blood at 90 min after intravenous administration; assay type: ADME, organism-based; conditions: in vivo, 1.5 h; summary of the method: as §2
Rattus norvegicus [26] = test: Biodistribution of compound in rat bone at 45 min after intravenous administration; assay type: ADME, organism-based, Bone element; conditions: in vivo, 0.75 h; summary of the method: as §2
Rattus norvegicus [27] = test: Biodistribution of compound in rat kidney at 360 min after intravenous administration; assay type: ADME, organism-based; conditions: in vivo, 6 h; summary of the method: as §2
Rattus norvegicus [28] = test: Biodistribution of compound in rat liver at 360 min after intravenous administration; assay type: ADME, organism-based; conditions: in vivo, 6 h; summary of the method: as §1
Rattus norvegicus [29] = test: Biodistribution of compound in rat muscle at 180 min after intravenous administration; assay type: ADME, organism-based, Muscle tissue; conditions: in vivo, 3 h; summary of the method: as §1
Rattus norvegicus [30] = test: Biodistribution of compound in rat eye at 360 min after intravenous administration; assay type: ADME, organism-based; conditions: in vivo, 6 h; summary of the method: as §2
Rattus norvegicus [31] = test: Biodistribution of compound in rat blood at 1440 min after intravenous administration; assay type: ADME, organism-based; conditions: in vivo, 24 h; summary of the method: as §2
Rattus norvegicus [32] = test: Biodistribution of compound in rat muscle at 90 min after intravenous administration; assay type: ADME, organism-based, Muscle tissue; conditions: in vivo, 1.5 h; summary of the method: as §1
Rattus norvegicus [33] = test: Biodistribution of compound in rat bone at 90 min after intravenous administration; assay type: ADME, organism-based, Bone element; conditions: in vivo, 1.5 h; summary of the method: as §2
Rattus norvegicus [34] = test: Biodistribution of compound in rat lung after 5 min of administration.; assay type: ADME, organism-based; conditions: in vivo; summary of the method: as §3
Rattus norvegicus [35] = test: Biodistribution of compound in rat feces at 1440 min after intravenous administration; assay type: ADME, organism-based; conditions: in vivo, 24 h
Rattus norvegicus [36] = test: Biodistribution of compound in rat liver at 180 min after intravenous administration; assay type: ADME, organism-based; conditions: in vivo, 3 h; summary of the method: as §2

Dose/g (Rattus norvegicus [1]): 1.4 % dose/organ
Dose/g (Rattus norvegicus [2]): 0.019 % dose
Dose/g (Rattus norvegicus [3]): 2 % dose
Dose/g (Rattus norvegicus [4]): 0.2 % dose/organ
Dose/g (Rattus norvegicus [5]): 2.51 % dose
Dose/g (Rattus norvegicus [6]): 2.2 % dose/organ
Dose/g (Rattus norvegicus [7]): 2.44 % dose
Dose/g (Rattus norvegicus [8]): 5.4 % dose
Dose/g (Rattus norvegicus [9]): 0.02 % dose
Dose/g (Rattus norvegicus [10]): 0.18 % dose/organ
Dose/g (Rattus norvegicus [11]): 3.8 % dose/organ
Dose/g (Rattus norvegicus [12]): 0.24 % dose/organ
Dose/g (Rattus norvegicus [13]): 0.089 % dose
Dose/g (Rattus norvegicus [14]): 0.1%
Dose/ml (Rattus norvegicus [15]): 20 % dose
Dose/g (Rattus norvegicus [16]): 5.6 % dose/organ
Dose/g (Rattus norvegicus [17]): 2.83 % dose
Dose/g (Rattus norvegicus [18]): 0.28 % dose/organ
Dose/g (Rattus norvegicus [19]): 30 % dose/organ
Dose/g [20]: 0.61%
Dose/g (Rattus norvegicus [21]): 44 % dose/organ
Dose/g (Rattus norvegicus [22]): 2.81 % dose
Dose/ml (Rattus norvegicus [23]): 1.06 % dose
Dose/ml (Rattus norvegicus [24]): 11 % dose
Dose/ml (Rattus norvegicus [25]): 0.3 % dose
Dose/g (Rattus norvegicus [26]): 2.6 % dose/organ
Dose/g (Rattus norvegicus [27]): 1.5 % dose
Dose/g (Rattus norvegicus [28]): 0.9 % dose/organ
Dose/g (Rattus norvegicus [29]): 44 % dose/organ
Dose/g (Rattus norvegicus [30]): 0.022 % dose
Dose/ml (Rattus norvegicus [31]): 0.07 % dose
Dose/g (Rattus norvegicus [32]): 42 % dose/organ
Dose/g (Rattus norvegicus [33]): 3.5 % dose/organ
Dose/g (Rattus norvegicus [34]): 1.3%
Dose/g (Rattus norvegicus [35]): 30 % dose
Dose/g (Rattus norvegicus [36]): 1 % dose/organ
Substance: Bis(1,2,3,5-tetramethylbenzene)technetium
